Source: PubChem BioAssay
Hits are enriched below; roughly 2.2% of the tested compounds scored in any of these assays.
DENV2 CPE – inhibitors of DENV2 cytopathic effect | DENV2-infected cells, cytopathic effect rescue, plate reader | actives 1.7% (n = 350,000) | AID 651640 | CPE inhibition, % at 9.99 µM; in the data active = CPE inhibition above about 20%, passing the limit was not always enough; inconclusive = no clear call, values can overlap the other calls; tested in BHK-21 cells;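 note: 0% = median of neutral control wells and 100% = median of positive control wells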
C2C12 statin – suppression of simvastatin myotoxicity; C2C12 myotubes + simvastatin, ATP luminescence, 48 h; scaled: DMSO 0, geranylgeraniol control 100; rescue of ATP level, % at 7.49 µM; actives 0.78% (n = 330,000);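 active = mean ATP rescue above about 67%, or every replicate alone reaching that limit, limit read from the data, passing the limit was not always enough; inconclusive = no clear call, values can overlap the other calls; inactive = mean under the limit and some replicate under it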;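 note: myotubes were challenged with 10 µM simvastatin during compound exposure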
E-sel inducer – induces E-selectin expression in human endothelial cells. activation, % at 7.58 µM. HUVEC E-selectin immunofluorescence imaging; normalized: neutral wells 0, TNF-alpha wells 100. actives 0.37% (n = 260,000). P16581;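 active = mean E-selectin-positive cell signal at least 10% of the positive control, reached in at least 60% of replicates, without over 20% cell loss; inconclusive = no rule given, readout overlaps actives, possibly toxicity-flagged; inactive = the rest, including those meeting only one limit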
Target sequence (P16581 whole entry, looked up): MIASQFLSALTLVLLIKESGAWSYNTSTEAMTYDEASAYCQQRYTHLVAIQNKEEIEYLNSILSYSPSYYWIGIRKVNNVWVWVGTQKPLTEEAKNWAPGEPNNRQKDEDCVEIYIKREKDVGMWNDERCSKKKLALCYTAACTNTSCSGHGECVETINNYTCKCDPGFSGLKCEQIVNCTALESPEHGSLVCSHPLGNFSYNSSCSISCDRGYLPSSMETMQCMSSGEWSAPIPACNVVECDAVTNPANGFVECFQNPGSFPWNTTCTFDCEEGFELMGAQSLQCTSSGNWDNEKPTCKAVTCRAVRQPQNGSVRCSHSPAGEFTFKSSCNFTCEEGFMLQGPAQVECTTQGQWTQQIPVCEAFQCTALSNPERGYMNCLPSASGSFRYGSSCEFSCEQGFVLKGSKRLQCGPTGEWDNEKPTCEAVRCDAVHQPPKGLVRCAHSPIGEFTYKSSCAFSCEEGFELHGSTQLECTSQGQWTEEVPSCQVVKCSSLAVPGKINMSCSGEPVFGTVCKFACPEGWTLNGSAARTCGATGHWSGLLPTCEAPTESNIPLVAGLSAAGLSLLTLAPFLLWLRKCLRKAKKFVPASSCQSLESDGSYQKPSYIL
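Test system – human umbilical vein endothelial cells (HUVEC), E-selectin induction · Input – 3,000 HUVEC seeded per well · Buffer or medium – EGM-2, gelatin · Compound dosing – single-point compound dose · Detection – immunofluorescence imaging · Measure – percent E-selectin-positive cells · Controls – TNF-alpha high, DMSO low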
* = called active by the depositor; u = inconclusive; x = no result given.

SMILES | DENV2 CPE | C2C12 statin | E-sel inducer
CC(O)(C(=O)c1ccccc1)c1ccccc1 (centres undefined) | 10 | 0 | 0
C[C@@H]1CN([C@@H](C)CO)C(=O)c2cccc(NC(=O)c3ccc(-c4nccs4)cc3)c2O[C@H]1CN(C)S(=O)(=O)c1ccccc1 | -12 | -34 | 0
C=C1CC(/C=C/c2cc(OC)c(OC)c(OC)c2)OC1=O (centres undefined) | 9 | x | x
COc1ccc(C2=NOC(C(=O)Nc3c(C)n(C)n(-c4ccccc4)c3=O)C2)cc1 (centres undefined) | -8 | 13 | 0
COc1ccc(NC(=S)NC(=O)/C=C/c2cccs2)cc1 | 18 | x | x
O=C(c1c(F)c(F)c(F)c(F)c1F)N(Cc1ccccc1)Cc1ccccc1 | x | -2 | x
CCOC(=O)C(=C1Nc2ccccc2N1)n1c(-c2cnccn2)nc2ccccc21 | 57* | x | 0
CN1CCN(C(=O)C[C@H]2C[C@H]3c4cc(NC(=O)Nc5ccccc5)ccc4O[C@H]3[C@H](CO)O2)CC1 | 5 | 0 | 0
Brc1ccc(-c2ncc(-c3ccccc3)cn2)cc1 | x | -3 | x
C[C@H](CO)N1C[C@H](C)[C@@H](CN(C)Cc2ccc(C(=O)Nc3ccccc3N)cc2)Oc2c(NS(=O)(=O)c3cccs3)cccc2C1=O | -11 | x | 3
O=C(c1cccnc1)N1CC(=O)N2[C@H](C1)[C@@H](c1ccc(-c3ccccc3F)cc1)[C@@H]2CO | 35* | x | 0
CC(=O)c1cnn(-c2ccccc2)c1C | 8 | 3 | x
CC=Cc1ccc2n(c1=O)C[C@@H]1[C@@H](CO)[C@H](C(=O)NCCCN3CCOCC3)N(C)[C@H]21 (mixture of isomers) | 0 | 10 | 0
CCOC(=O)[C@H]1[C@H]2COc3ccc(C)cc3[C@@H]2N2C(=O)c3ccc(Cl)cc3NC(=O)[C@@]12C | -4 | 6 | 0
CC(C)NC(=O)Nc1ccc2c(c1)C(=O)N([C@H](C)CO)C[C@@H](C)[C@H](CN(C)S(=O)(=O)c1cccs1)O2 | x | x | -1
O=C(COC(=O)c1nc(Cl)ccc1Cl)Nc1ccc(Cl)cc1 | 3 | 0 | 0
Cc1ccccc1S(=O)(=O)N1[C@@H](c2ccc(Br)cc2)C(C(=O)O)=CC[C@H]1c1ccc(Cl)cc1 | 4 | 4 | 0
CC(Oc1ccccc1Cl)C(=O)N1CCCN(C)CC1 (centres undefined) | 0 | -1 | 1
CCN(CC)c1ccc2nc3c4ccccc4c(=O)cc-3oc2c1 | 0 | x | 203*
Cc1cc(C)c(C(=O)N(C)C2CCCN(Cc3ccccc3F)C2)o1 (centres undefined) | 37* | 8 | -1
O=C(C[C@H]1C[C@@H]2c3cc(NC(=O)C4CCC4)ccc3O[C@@H]2[C@H](CO)O1)NCc1ccccc1F | 6 | 3 | 0
Cc1nc2ccccc2c(=O)n1NC(=O)C1CCCCC1 | x | 9 | x
COc1ccc(NC(=O)CCSc2nnnn2C)cc1 | -8 | 6 | 0
CN1C(=O)c2cc(NS(C)(=O)=O)ccc2OC[C@@H]2O[C@H](CC(=O)NCc3ccc(-c4ccccc4)cc3)CC[C@@H]21 | 0 | 5 | 65*
CCOC(=O)C1=C(C)NC(C)=C(C(=O)OCC)C1c1ccncc1 | 13 | x | 0
SMILES | DENV2 CPE | C2C12 statin | E-sel inducer
C[C@H]1CN([C@@H](C)CO)C(=O)Cc2cc(NC(=O)c3ccncc3)ccc2O[C@@H]1CN(C)S(C)(=O)=O | x | -16 | -15
CCCN1C[C@H](C)[C@@H](OC)CN(C)C(=O)c2cc(NC(=O)c3ccc(F)cc3)ccc2OC[C@H]1C | 47* | 13 | 1
CC(=O)N(C)C[C@H]1Oc2ncc(/C=C/c3ccccc3)cc2C(=O)N([C@@H](C)CO)C[C@H]1C | -1 | 2 | 0
CC1(C(=O)Nc2cccc(C(F)(F)F)c2)Cc2c(-c3cccc(C(N)=O)c3)ccnc2O1 (centres undefined) | -2 | -5 | 0
COc1ccc(NC(=O)N(C)C[C@@H]2OCc3cnnn3CCCC(=O)N([C@@H](C)CO)C[C@@H]2C)c(OC)c1 | 2 | -7 | 0
COCC(=O)N1CCCCN2[C@H](CO)[C@H](c3ccc(-c4ccc(C)cc4)cc3)[C@@H]2C1 | u | -3 | 1
C[C@H](CO)N1C[C@H](C)[C@H](CN(C)C(=O)c2ccccc2)OCCCC[C@H](C)Oc2ccc(NS(=O)(=O)c3ccc(F)cc3)cc2C1=O | -3 | x | 0
O=C(OCC(=O)N1CCOCC1)c1ccccc1OCc1ccc(Cl)cc1 | 6 | -2 | 0
C[C@@H]1CN([C@@H](C)CO)C(=O)c2cc(NC(=O)CCCN(C)C)ccc2O[C@H]1CN(C)S(=O)(=O)c1cn(C)cn1 | 4 | x | 1
CC(C)NC(=O)N(C)C[C@H]1Oc2ccc(NC(=O)CCN3CCOCC3)cc2C(=O)N([C@@H](C)CO)C[C@H]1C | -3 | 9 | 46*
CN1CCN(C(=O)C[C@@H]2CC[C@@H](NC(=O)Cc3ccccn3)[C@@H](CO)O2)CC1 | -6 | -4 | 0
CO[C@@H]1CN(C)C(=O)c2ccc(NS(C)(=O)=O)cc2OC[C@@H](C)N(C(=O)C2CCCCC2)C[C@H]1C | -4 | -2 | -1
COC(=O)C(=O)C1CCc2c(Cl)cc(OC)c(OC)c2C1=O (centres undefined) | 65* | x | x
C[C@H]1CCCCO[C@H](CN(C)C(=O)Nc2ccc(C(F)(F)F)cc2)[C@@H](C)CN([C@@H](C)CO)C(=O)c2cc(NC(=O)Nc3ccc(C(F)(F)F)cc3)ccc2O1 | -6 | x | 0
CN(C)Cc1cn(CC[C@H]2CC[C@@H](NS(=O)(=O)c3ccc(-c4ccccc4)cc3)[C@H](CO)O2)nn1 | 17 | 8 | 0
O=C(CN1CCOCC1)N[C@H]1CC[C@H](CCNC(=O)C2CCCC2)O[C@H]1CO | -4 | -3 | 0
C[C@H](CO)N1C[C@H](C)[C@@H](CN(C)Cc2ccc(Cl)c(Cl)c2)Oc2ccc(NS(=O)(=O)c3cn(C)cn3)cc2CC1=O | -4 | 166* | x
COc1ccc(S(=O)(=O)Nc2ccc3c(c2)C(=O)N([C@@H](C)CO)C[C@@H](C)[C@@H](CN(C)C(=O)c2ccccc2)OCCCC[C@@H](C)O3)cc1 | -2 | 58 | 0
COc1ccc(N2Nc3n[nH]c(N)c3N2)cc1 | x | 106* | x
O=C(C[C@H]1CC[C@H]2[C@@H](COC[C@@H](O)CN2Cc2cccc(C(F)(F)F)c2)O1)NCCc1ccccc1 | 26* | 2 | 0
C=CCOc1ccc(Br)cc1/C=N/O | x | 126* | x
N/C(=N\OC(=O)Nc1ccccc1)c1cccc(C(F)(F)F)c1 | -2 | -21 | x
C[C@H]1CN([C@@H](C)CO)C(=O)Cc2cc(N(C)C)ccc2O[C@@H]1CN(C)C(=O)Nc1ccc(F)cc1 | -8 | 2 | -2
